# From ChEMBL document CHEMBL1122744, “2-Chloroethyl (methylsulfonyl)methanesulfonate and related (methylsulfonyl)methanesulfonates. Antineoplastic activity in vivo” (J Med Chem, 1984)
# Several values for one entry are separate records, joined by “and”; a condition that tells them apart may be missing. Equal values may be shown once.
# Legend:
# Mus musculus [1] = test: Median survival time of the untreated control groups, in which there are no 30-day survivors at dose 50 mg/kg in exp1; type: functional
# [2] = Ratio of number of 60-day survivors to the total treated mice at dose 25 mg/kg in exp1; 0/6; type: functional
# Mus musculus [3] = test: Change in weight by day 5, obtained by subtracting treated groups of animals minus control groups of animals at dose 50 mg/kg in exp2; type: functional
# In short: (§1)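 Mice were inoculated ip with 10^6 P388 leukemia cells on day 0, when treated and control mice weighed 19–22 g. Treatment was given ip once daily on days 1–5, within about 5 min of preparing the solution or suspension. Groups of six (occasionally five) were treated, with 30 untreated inoculated mice as controls. The day-5 weight change is the mean treated change minus the mean control change.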
# [4] = Ratio of median survival times for non-survivors at dose 12 mg/kg in exp2; type: functional; conditions: 12 mg/kg
# In short: (§2)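 Mice were inoculated ip with 10^6 P388 leukemia cells on day 0. Groups of six (occasionally five) were dosed ip qd on days 1–5 with fresh suspensions; 30 mice served as untreated controls. Deaths were recorded daily up to day 60. T/C% compares the median survival of treated non-survivors (<60 days) with the control median. Medians used grouped data when there were no 30-day survivors, otherwise ungrouped data. t = toxic.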
# Mus musculus [5] = test: Median survival time of the treated control groups, in which there are no 30-day survivors at dose 12 mg/kg in exp2; type: functional; conditions: 12 mg/kg
# Mus musculus [6] = test: Median survival time of the untreated control groups, in which there are no 30-day survivors at dose 100 mg/kg in exp1; type: functional
# Mus musculus [7] = test: Mortality by day 5 expressed as number of mice died to the total treated at dose 200 mg/kg in exp1; 5/6; type: ADME, organism-based; set-up: dose 200 mg/kg; conditions: in vivo
# [8] = Ratio of number of 60-day survivors to the total treated mice at dose 25 mg/kg in exp2; 2/6; type: functional
# Mus musculus [9] = test: Change in weight by day 5, obtained by subtracting treated groups of animals minus control groups of animals at dose 25 mg/kg in exp1.; type: functional; in short: as §1
# [10] = Ratio of number of 60-day survivors to the total treated mice at dose 25 mg/kg in exp2; 1/6; type: functional
# [11] = Ratio of median survival times for non-survivors at dose 50 mg/kg in exp1; t= toxic; type: ADME, organism-based; set-up: dose 50 mg/kg; conditions: in vivo
# [12] = Ratio of median survival times for non-survivors at dose 25 mg/kg in exp1*-based on the four of six that survived bryond 5th day; type: functional
# [13] = Ratio of median survival times for non-survivors at dose 25 mg/kg in exp2; type: functional; in short: as §2
# Mus musculus [14] = test: Mortality by day 5 expressed as number of mice died to the total treated at dose 50 mg/kg in exp1; 6/6; type: ADME, organism-based; set-up: dose 50 mg/kg; conditions: in vivo
# Mus musculus [15] = test: Median survival time of the untreated control groups, in which there are no 30-day survivors at dose 25 mg/kg in exp2; type: functional
# Mus musculus [16] = test: Change in weight by day 5, obtained by subtracting treated groups of animals minus control groups of animals at dose 6 mg/kg in exp2; type: functional
# In short: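 Mice were inoculated ip with 10^6 P388 leukemia cells on day 0 and weighed 19–22 g that day. Compound was given ip once daily on days 1–5, within about 5 min of preparing the solution or suspension, to groups of six (occasionally five). Thirty inoculated untreated mice served as controls. The value is the average weight change of treated mice minus that of controls on day 5.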
# [17] = Ratio of number of 30-day survivors to the total treated mice at dose 25 mg/kg in exp2; 3/6; type: functional
# Mus musculus [18] = test: Median survival time of the treated control groups, in which there are no 30-day survivors at dose 25 mg/kg in exp2; type: functional
# Mus musculus [19] = test: Mortality by day 5 expressed as number of mice died to the total treated at dose 6 mg/kg in exp2; 0/6; type: ADME, organism-based; set-up: dose 6 mg/kg; conditions: in vivo
# Mus musculus [20] = test: Median survival time of the treated control groups, in which there are no 30-day survivors at dose 25 mg/kg in exp1*-based on the four of six that survived bryond 5th day; type: functional
# Mus musculus [21] = test: Change in weight by day 5, obtained by subtracting treated groups of animals minus control groups of animals at dose 25 mg/kg in exp2; type: functional; in short: as §1
# [22] = Ratio of median survival times for non-survivors at dose 100 mg/kg in exp1; t=toxic; type: ADME, organism-based; set-up: dose 100 mg/kg; conditions: in vivo; in short: as §2
# Mus musculus [23] = test: Mortality by day 5 expressed as number of mice died to the total treated at dose 100 mg/kg in exp1; 6/6; type: ADME, organism-based; set-up: dose 100 mg/kg; conditions: in vivo
# Mus musculus [24] = test: Change in weight by day 5, obtained by subtracting treated groups of animals minus control groups of animals at dose 12 mg/kg in exp2; type: functional; in short: as §1
# Mus musculus [25] = test: Median survival time of the untreated control groups, in which there are no 30-day survivors at dose 12 mg/kg in exp2; type: functional
# [26] = Ratio of number of 30-day survivors to the total treated mice at dose 25 mg/kg in exp1; 2/6; type: functional
# Mus musculus [27] = test: Mortality by day 5 expressed as number of mice died to the total treated at dose 25 mg/kg in exp1; 2/6; type: ADME, organism-based; set-up: dose 25 mg/kg; conditions: in vivo
# Mus musculus [28] = test: Median survival time of the untreated control groups, in which there are no 30-day survivors at dose 25 mg/kg in exp1; type: functional
# Mus musculus [29] = test: Mortality by day 5 expressed as number of mice died to the total treated at dose 25 mg/kg in exp2; 0/6; type: ADME, organism-based; set-up: dose 25 mg/kg; conditions: in vivo
# Mus musculus [30] = test: Mortality by day 5 expressed as number of mice died to the total treated at dose 50 mg/kg in exp1; 0/6; type: ADME, organism-based; set-up: dose 50 mg/kg; conditions: in vivo
# Mus musculus [31] = test: Median survival time of the treated control groups, in which there are no 30-day survivors at dose 50 mg/kg in exp1; type: functional
# [32] = Ratio of median survival times for non-survivors at dose 200 mg/kg in exp1; t= toxic; type: ADME, organism-based; set-up: dose 200 mg/kg; conditions: in vivo; in short: as §2
# Mus musculus [33] = test: Median survival time of the treated control groups, in which there are no 30-day survivors at dose 100 mg/kg in exp1; type: functional
# [34] = Ratio of median survival times for non-survivors at dose 50 mg/kg in exp1; type: functional; set-up: unit: %; in short: as §2
# [35] = Ratio of median survival times for non-survivors at dose 100 mg/kg in exp1; type: functional; set-up: unit: %; in short: as §2
# Mus musculus [36] = test: Change in weight by day 5, obtained by subtracting treated groups of animals minus control groups of animals at dose 50 mg/kg in exp1.; type: functional; in short: as §1
# Mus musculus [37] = test: Mortality by day 5 expressed as number of mice died to the total treated at dose 100 mg/kg in exp1; 0/6; type: ADME, organism-based; set-up: dose 100 mg/kg; conditions: in vivo
# Mus musculus [38] = test: Median survival time of the untreated control groups, in which there are no 30-day survivors at dose 200 mg/kg in exp1; type: functional
# Mus musculus [39] = test: Change in weight by day 5, obtained by subtracting treated groups of animals minus control groups of animals at dose 100 mg/kg in exp1.; type: functional; in short: as §1
compound,measurement,setting,value
CS(=O)(=O)CS(=O)(=O)OCCF,Median survival time,Mus musculus [1],11.2
same,Ratio,[2],0
same,Change in weight,Mus musculus [3],-4.8
same,Ratio,[4],188 and 142
same,Median survival time,Mus musculus [5],19.8 and 15
same,Median survival time,Mus musculus [6],11.2
same,Mortality,Mus musculus [7],5
same,Ratio,[8],2
same,Change in weight,Mus musculus [9],-4.3
same,Ratio,[10],1
same,Ratio,[11],Toxic
same,Ratio,[12],277
same,Ratio,[13],286
same,Mortality,Mus musculus [14],6
same,Median survival time,Mus musculus [15],10.5
same,Change in weight,Mus musculus [16],-1.8
same,Ratio,[17],3
same,Median survival time,Mus musculus [18],30
same,Mortality,Mus musculus [19],0
same,Median survival time,Mus musculus [20],31
same,Change in weight,Mus musculus [21],-5.6
same,Ratio,[22],Toxic
same,Mortality,Mus musculus [23],6
same,Change in weight,Mus musculus [24],-3.7
same,Median survival time,Mus musculus [25],10.5
same,Ratio,[26],2
same,Mortality,Mus musculus [27],2
same,Median survival time,Mus musculus [28],11.2
same,Mortality,Mus musculus [29],0
O=S(=O)(CCl)OCCBr,Mortality,Mus musculus [30],0
same,Median survival time,Mus musculus [31],12.3
same,Median survival time,Mus musculus [1],11.1
same,Ratio,[32],Toxic
same,Median survival time,Mus musculus [6],11.1
same,Mortality,Mus musculus [7],5
same,Median survival time,Mus musculus [33],12.7
same,Ratio,[34],110
same,Ratio,[35],114
same,Change in weight,Mus musculus [36],-0.5
same,Mortality,Mus musculus [37],0
same,Median survival time,Mus musculus [38],11.1
same,Change in weight,Mus musculus [39],-1.5
